Holding throughout (type): functional
For test [1], the system named is Streptococcus pyogenes. The test is described as follows: Minimum inhibitory concentration was evaluated in vitro against Streptococcus pyogenes C 203. The method in brief: (§1)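 Standard microtitration broth assay against a panel of 10 Gram-positive and Gram-negative organisms. MIC read in µg/mL and averaged over multiple experiments.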
Another test has as its system Pseudomonas aeruginosa. The test is described as follows: Minimum inhibitory concentration was evaluated in vitro against Pseudomonas aeruginosa UI-18. An outline of the steps: as §1
For test [2], the system named is Streptococcus pyogenes. The test is described as follows: Compounds were evaluated in vivo for antibacterial activity for mouse protection against Streptococcus pyogenes C 203 after oral administration. The following applies: Streptococcus pyogenes, C 203, po; read-out: PD50.
For a further test, the system named is Klebsiella pneumoniae. The test is described as follows: Minimum inhibitory concentration was evaluated in vitro against Klebsiella pneumoniae MGH2. An outline of the steps: as §1
For test [3], the system named is Staphylococcus aureus. Nature of the test: Minimum inhibitory concentration was evaluated in vitro against Staphylococcus aureus H 228. An outline of the steps: as §1
A further test relates to Enterococcus faecalis. Nature of the test: Minimum inhibitory concentration was evaluated in vitro against Enterococcus faecalis MGH-2. An outline of the steps:
as §1

The subject of another test is Enterobacter cloacae. The test is described as follows: Minimum inhibitory concentration in vitro against Enterobacter cloacae MA 2646.
The next test concerns Escherichia coli. Nature of the test: Antibacterial activity in vitro against Escherichia coli Vogel. The method in brief:
as §1

The test system of the next test is Streptococcus pneumoniae. Nature of the test: Minimum inhibitory concentration was evaluated in vitro against Streptococcus pneumoniae SV-1. An outline of the steps: as §1
Another test relates to Providencia rettgeri. Nature of the test: Minimum inhibitory concentration was evaluated in vitro against Providencia rettgeri M1771. An outline of the steps:
as §1

Test [4] deals with Staphylococcus aureus. The test is described as follows: Minimum inhibitory concentration was evaluated in vitro against Staphylococcus aureus UC 76. The method in brief:
as §1

For test [5], the system named is Streptococcus pyogenes. The test is described as follows: Antibacterial activity measured as mouse protection against Streptococcus pyogenes C 203 after subcutaneous administration. The following applies: Streptococcus pyogenes, C 203, sc; read-out: PD50.
The mark [6] stands for this setting: Streptococcus pyogenes, read-out: MIC.
Setting [7] is: Pseudomonas aeruginosa, read-out: MIC.
[8] abbreviates: Klebsiella pneumoniae, read-out: MIC.
Where [9] appears, read: Staphylococcus aureus, read-out: MIC.
Setting [10] is: Enterococcus faecalis, read-out: MIC.
[11] abbreviates: Enterobacter cloacae, read-out: MIC.
The mark [12] stands for this setting: Escherichia coli, read-out: MIC.
The mark [13] stands for this setting: Streptococcus pneumoniae, read-out: MIC.
Where [14] appears, read: Providencia rettgeri, read-out: MIC.

Usually MIC stands for the least concentration at which growth counts as inhibited.

≈ marks a conversion by molar mass, not a printed value. Bounds are passed on as bounds.

Turning to `CN[C@H](C)[C@@H]1CCN(c2c(F)cc3c(=O)c(C(=O)O)cn(C4CC4)c3c2C(F)(F)F)C1`, the MIC with Streptococcus pyogenes [1] (setting [6]) is 0.05 µg/mL (≈ 0.113 µM); with Pseudomonas aeruginosa (setting [7]) it was 6.3 µg/mL (≈ 14.3 µM); with Klebsiella pneumoniae (setting [8]), 1.6 µg/mL (≈ 3.62 µM); in the test with Staphylococcus aureus [3] (setting [9]), 0.05 µg/mL (≈ 0.113 µM); with Enterococcus faecalis (setting [10]) it was 0.1 µg/mL (≈ 0.227 µM); in the test on Enterobacter cloacae (setting [11]) it was 0.4 µg/mL (≈ 0.906 µM). In addition, the MIC turned out to be 0.2 µg/mL (≈ 0.453 µM) in the test with Escherichia coli (setting [12]), 0.05 µg/mL (≈ 0.113 µM) in the test on Streptococcus pneumoniae (setting [13]), 3.1 µg/mL (≈ 7.02 µM) in the test on Providencia rettgeri (setting [14]) and 0.025 µg/mL (≈ 0.0566 µM) with Staphylococcus aureus [4] (setting [9]). Besides, the ED50 in the test on Streptococcus pyogenes [2] was 3 mg/kg; in the test on Streptococcus pyogenes [5], 2 mg/kg.
Turning to `C[C@H](N)[C@H]1CCN(c2c(F)c(N)c3c(=O)c(C(=O)O)cn(C4CC4)c3c2F)C1` (stereo in doubt; 32F-S,S), the minimum inhibitory concentration (MIC) amounted to 0.05 µg/mL (≈ 0.127 µM) against Streptococcus pyogenes [1]; 0.4 µg/mL (≈ 1.02 µM) in the test on Pseudomonas aeruginosa (setting [7]); 0.1 µg/mL (≈ 0.255 µM) with Klebsiella pneumoniae (setting [8]); 0.025 µg/mL (≈ 0.0637 µM) in the test on Staphylococcus aureus [3] (setting [9]); 0.05 µg/mL (≈ 0.127 µM) in the test on Enterococcus faecalis (setting [10]); 0.05 µg/mL (≈ 0.127 µM) in the test on Enterobacter cloacae (setting [11]). Also, the MIC in the test with Escherichia coli (setting [12]) was 0.05 µg/mL (≈ 0.127 µM); in the test on Streptococcus pneumoniae (setting [13]) it was 0.025 µg/mL (≈ 0.0637 µM); with Providencia rettgeri (setting [14]) it was 0.4 µg/mL (≈ 1.02 µM); against Staphylococcus aureus [4], 0.013 µg/mL (≈ 0.0331 µM). The ED50 is above 25 mg/kg in the test with Streptococcus pyogenes [2] and 7 mg/kg in the test with Streptococcus pyogenes [5].
As for `CN[C@@H](C)[C@H]1CCN(c2c(F)c(N)c3c(=O)c(C(=O)O)cn(C4CC4)c3c2F)C1`, the MIC was 1.6 µg/mL (≈ 3.94 µM) in the test on Streptococcus pyogenes [1] (setting [6]); 3.1 µg/mL (≈ 7.63 µM) with Pseudomonas aeruginosa (setting [7]); 0.8 µg/mL (≈ 1.97 µM) in the test with Klebsiella pneumoniae (setting [8]); 0.8 µg/mL (≈ 1.97 µM) in the test on Staphylococcus aureus [3] (setting [9]); 1.6 µg/mL (≈ 3.94 µM) in the test with Enterococcus faecalis (setting [10]); 0.4 µg/mL (≈ 0.984 µM) in the test with Enterobacter cloacae (setting [11]). For the same molecule, the minimum inhibitory concentration (MIC) with Escherichia coli (setting [12]) was 0.4 µg/mL (≈ 0.984 µM); in the test with Streptococcus pneumoniae (setting [13]), 0.8 µg/mL (≈ 1.97 µM); in the test with Providencia rettgeri (setting [14]), 1.6 µg/mL (≈ 3.94 µM); with Staphylococcus aureus [4] (setting [9]), 0.4 µg/mL (≈ 0.984 µM).
Consider `CCN[C@H](C)[C@H]1CCN(c2cc3c(cc2F)c(=O)c(C(=O)O)cn3C2CC2)C1` (mixture of isomers; form 1), for which the MIC with Streptococcus pyogenes [1] was found to be 0.2 µg/mL; with Pseudomonas aeruginosa it was 6.3 µg/mL; with Klebsiella pneumoniae it was 0.8 µg/mL; against Staphylococcus aureus [3], 0.4 µg/mL; with Enterococcus faecalis, 0.4 µg/mL; against Enterobacter cloacae it was 0.4 µg/mL. Also, the MIC in the test with Escherichia coli came out at 0.4 µg/mL; against Streptococcus pneumoniae, 0.2 µg/mL; in the test with Providencia rettgeri, 1.6 µg/mL; in the test with Staphylococcus aureus [4], 0.2 µg/mL.
Turning to `CN[C@@H](C)[C@H]1CCN(c2cc3c(cc2F)c(=O)c(C(=O)O)cn3C2CC2)C1`, the MIC was determined as 0.4 µg/mL (≈ 1.07 µM) in the test with Streptococcus pyogenes [1] (setting [6]); 6.3 µg/mL (≈ 16.9 µM) in the test on Pseudomonas aeruginosa (setting [7]); 0.8 µg/mL (≈ 2.14 µM) in the test on Klebsiella pneumoniae (setting [8]); 1.6 µg/mL (≈ 4.28 µM) in the test on Staphylococcus aureus [3] (setting [9]); 0.8 µg/mL (≈ 2.14 µM) in the test with Enterococcus faecalis (setting [10]); 0.4 µg/mL (≈ 1.07 µM) in the test on Enterobacter cloacae (setting [11]). Further, the MIC is 0.4 µg/mL (≈ 1.07 µM) in the test on Escherichia coli (setting [12]), 0.4 µg/mL (≈ 1.07 µM) in the test with Streptococcus pneumoniae (setting [13]), 3.1 µg/mL (≈ 8.3 µM) in the test on Providencia rettgeri (setting [14]) and 0.2 µg/mL (≈ 0.536 µM) with Staphylococcus aureus [4] (setting [9]).
Take `CCN[C@H](C)[C@@H]1CCN(c2c(F)cc3c(=O)c(C(=O)O)cn(C4CC4)c3c2OC)C1`: the MIC came to 0.003 µg/mL (≈ 0.00719 µM) with Streptococcus pyogenes [1] (setting [6]); 3.1 µg/mL (≈ 7.43 µM) in the test on Pseudomonas aeruginosa (setting [7]); 0.4 µg/mL (≈ 0.958 µM) in the test with Klebsiella pneumoniae (setting [8]); 0.013 µg/mL (≈ 0.0311 µM) with Staphylococcus aureus [3] (setting [9]); 0.013 µg/mL (≈ 0.0311 µM) in the test with Enterococcus faecalis (setting [10]); 0.2 µg/mL (≈ 0.479 µM) in the test on Enterobacter cloacae (setting [11]). Besides, the MIC in the test on Escherichia coli (setting [12]) worked out at 0.2 µg/mL (≈ 0.479 µM); with Streptococcus pneumoniae (setting [13]) it was 0.003 µg/mL (≈ 0.00719 µM); with Providencia rettgeri (setting [14]) it was 0.8 µg/mL (≈ 1.92 µM); with Staphylococcus aureus [4] (setting [9]), 0.003 µg/mL (≈ 0.00719 µM). For the same molecule, in the test with Streptococcus pyogenes [2], the ED50 amounted to 3 mg/kg.
Turning to `COc1c(N2CC[C@@H]([C@H](C)N)C2)c(F)cc2c(=O)c(C(=O)O)cn(C3CC3)c12`, the MIC in the test with Streptococcus pyogenes [1] (setting [6]) worked out at 0.025 µg/mL (≈ 0.0642 µM); with Pseudomonas aeruginosa (setting [7]), 1.6 µg/mL (≈ 4.11 µM); in the test with Klebsiella pneumoniae (setting [8]), 0.4 µg/mL (≈ 1.03 µM); in the test with Staphylococcus aureus [3] (setting [9]), 0.05 µg/mL (≈ 0.128 µM); in the test with Enterococcus faecalis (setting [10]), 0.05 µg/mL (≈ 0.128 µM); in the test on Enterobacter cloacae (setting [11]) it was 0.8 µg/mL (≈ 2.05 µM). The MIC in the test on Escherichia coli (setting [12]) was found to be 0.4 µg/mL (≈ 1.03 µM); with Streptococcus pneumoniae (setting [13]) it was 0.025 µg/mL (≈ 0.0642 µM); in the test on Providencia rettgeri (setting [14]), 0.4 µg/mL (≈ 1.03 µM); in the test on Staphylococcus aureus [4] (setting [9]) it was 0.013 µg/mL (≈ 0.0334 µM). Moreover, the ED50 in the test on Streptococcus pyogenes [5] was 6 mg/kg.
With `CCN[C@@H](C)[C@H]1CCN(c2cc3c(cc2F)c(=O)c(C(=O)O)cn3C2CC2)C1`, the minimal inhibitory concentration (MIC) was determined as 0.4 µg/mL (≈ 1.03 µM) in the test on Streptococcus pyogenes [1] (setting [6]); 12.5 µg/mL (≈ 32.3 µM) with Pseudomonas aeruginosa (setting [7]); 0.8 µg/mL (≈ 2.06 µM) with Klebsiella pneumoniae (setting [8]); 0.8 µg/mL (≈ 2.06 µM) in the test with Staphylococcus aureus [3] (setting [9]); 0.8 µg/mL (≈ 2.06 µM) in the test with Enterococcus faecalis (setting [10]); 0.4 µg/mL (≈ 1.03 µM) in the test with Enterobacter cloacae (setting [11]). In addition, the MIC in the test on Escherichia coli (setting [12]) turned out to be 0.4 µg/mL (≈ 1.03 µM); in the test with Streptococcus pneumoniae (setting [13]), 0.4 µg/mL (≈ 1.03 µM); with Providencia rettgeri (setting [14]), 1.6 µg/mL (≈ 4.13 µM); in the test on Staphylococcus aureus [4] (setting [9]), 0.4 µg/mL (≈ 1.03 µM).

The values are drawn from ChEMBL document CHEMBL1126988, “Quinolone antibacterials containing the new 7-[3-(1-aminoethyl)-1- pyrrolidinyl] side chain: the effects of the 1-aminoethyl moiety and its stereochemical configurations on potency and in vivo efficacy” (J Med Chem, 1993).
